Test [1] deals with recombinant PfMAGLLP (Plasmodium falciparum, UniProt Q8IJ22). The test is described as follows: Fluorogenic substrate assay with rPfMAGLLP. The note with it: for inhibition of esterase activity of PfMAGLLP: 1 μM compound; for inhibition at 1 µM: read-out: inhibition of esterase activity of PfMAGLLP. The format is biochemical.
The subject of test [2] is serine hydrolases in Plasmodium falciparum parasites. The test can be described thus: FP-Rho labeling competition in whole Pf parasites. The format is cell-based. The note with it: 1 μM Sal A. In a few lines: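 P. falciparum cultures (ring/trophozoite, 13% parasitemia) treated with DMSO or test compound for 3 h at 37°C. 50 μg clarified lysate labeled with 1 μM FP-Rho for 1 h at 37°C; SDS-PAGE with in-gel fluorescence scan.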

The test system of test [3] is T. gondii depalmitoylase PPT1 (TgPPT1). The test is described as follows: FP-Rho labeling competition in T. gondii parasites. The format is cell-based, Toxoplasma gondii. The note with it: WT (Δku80) and ΔPPT1 parasites.
Test [4] deals with human depalmitoylase APT1 (Homo sapiens, UniProt O75608). The test can be described thus: FP-Rho labeling competition in HEK293T cells, APT1. The format is cell-based.
Sequence of human depalmitoylase APT1 (O75608 whole entry): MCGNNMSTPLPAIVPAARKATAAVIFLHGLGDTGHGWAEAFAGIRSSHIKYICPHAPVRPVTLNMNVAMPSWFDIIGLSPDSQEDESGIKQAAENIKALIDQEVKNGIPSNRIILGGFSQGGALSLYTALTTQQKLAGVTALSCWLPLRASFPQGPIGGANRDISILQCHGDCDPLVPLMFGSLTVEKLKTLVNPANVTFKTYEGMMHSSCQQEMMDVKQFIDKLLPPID
The target of test [5] is human depalmitoylase APT2 (Homo sapiens, UniProt O95372). The test is described as follows: FP-Rho labeling competition in HEK293T cells, APT2. It is filed as cell-based. In a few lines: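 Lysates of treated HEK293T cells, clarified at 4°C and quantified by BCA; 50 μg lysate labeled with 1 μM FP-Rho for 1 h at 37°C. Reactions quenched in reducing SDS sample buffer, resolved by SDS-PAGE, and gel fluorescence scanned (532-nm laser, 610-nm filter).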
Sequence of human depalmitoylase APT2 (O95372 whole entry): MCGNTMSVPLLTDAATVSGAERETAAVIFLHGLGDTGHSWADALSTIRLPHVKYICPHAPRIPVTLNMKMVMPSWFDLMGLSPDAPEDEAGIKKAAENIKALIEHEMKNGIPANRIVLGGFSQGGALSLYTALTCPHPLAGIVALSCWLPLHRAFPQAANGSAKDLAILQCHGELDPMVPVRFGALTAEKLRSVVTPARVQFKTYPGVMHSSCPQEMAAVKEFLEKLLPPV

The subject of test [6] is P. falciparum W2 parasites. The test can be described thus: P. falciparum replication assay. Conditions: for effect of isopentenyl pyrophosphate (IPP) on potency: 72 h growth assays in presence and absence of IPP; for EC50: Plasmodium falciparum, W2, 72 h, read-out: EC50 parasite growth inhibition. The format is cell-based, Plasmodium falciparum. The method, boiled down:
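Synchronized ring-stage W2 parasites in human erythrocytes, at 1% parasitemia and 0.5% hematocrit, exposed to test compound for 72 h. Cultures fixed in 1% paraformaldehyde (final) for 30 min at room temperature, then stained overnight at 4°C with 50 nM YOYO-1. Infected (YOYO-1-positive) versus uninfected cells counted by flow cytometry.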

The test system of test [7] is Pf lines expressing WT-GFP or S179T-GFP PfPARE. The test can be described thus: Sal A sensitivity of parasites expressing WT or S179T PfPARE-GFP. The note with it: WT-GFP versus S179T-GFP. It is filed as cell-based, Plasmodium falciparum.
Test [8] relates to Dd2 parasites overexpressing PfMAGLLP or other putative Sal A targets. The test can be described thus: Dose-response assays with parasites overexpressing putative Sal A targets. The format is cell-based, Plasmodium falciparum.
Test [9] deals with parasites expressing PfATP4 fused to GFP. The test can be described thus: Imaging of PfATP4-GFP parasites. It is filed as cell-based, Plasmodium falciparum. Conditions: 18 h treatment from 24-30 hpi; 2 μM Sal A or 6 μM Orlistat.
The subject of test [10] is a variety of mammalian cell lines. Conditions: ref Schulze et al., 2015; cited from earlier work.
Test [11] concerns Sal A-selected clones and parental Dd2_Polδ line. The test can be described thus: IC50 determination for Sal A-selected clones. The format is cell-based, Plasmodium falciparum. Conditions: versus parental Dd2_Polδ.

Here are results for seven compounds from publication PMC8027986 (Cell chemical biology, 2020).

A value given as a limit tells only on which side of the number the result lay.

By IC50 is commonly meant the midpoint of a concentration-inhibition curve. What is called inhibition is the change of the read-out against control, counted positive when it falls. The EC50 is the concentration at which the effect is half-maximal.

As to `O=C(ON1C(=O)CCC1=O)N1CCN(C(c2ccc(Cl)cc2)c2ccc(Cl)cc2)CC1` [MJN110], the “inhibition of esterase activity of PfMAGLLP” value in test [1] is given as “more than 90%”.

For the compound `O=C(OC(C(F)(F)F)C(F)(F)F)N1CCC(C(O)(c2ccc3c(c2)OCO3)c2ccc3c(c2)OCO3)CC1` [KML29], in test [1], the IC50 stood at 163 nM and the inhibition at 1 µM is greater than 90%.

Take Salinipostin A [Sal A]: in [2], the “inhibition of FP-Rho labeling of hydrolases in whole Pf parasites” value is reported as “Several hydrolases were inhibited”. For the same compound, the “competition with FP-Rho for labeling of TgPPT1” value in test [3] is on record as “able to compete with FP-Rho for labeling of TgPPT1”. Further, in test [4], the “inhibition of APT1 (FP-Rho competition)” value is “inhibits the human depalmitoylases APT1 and APT2 in a dose-dependent manner”. Moreover, in test [5], the “inhibition of APT2 (FP-Rho competition)” value was “inhibits the human depalmitoylases APT1 and APT2 in a dose-dependent manner”; the “relative potency APT2 versus APT1” value is given as “increased potency against APT2 over APT1”. Besides, the “effect of isopentenyl pyrophosphate (IPP) on potency” value in test [6] is recorded as “unaffected by IPP”. In test [7], the “sensitivity of parasites expressing WT or catalytically dead PfPARE” value is “equally sensitive”. The “shift in EC50 in parasites overexpressing PF3D7_0808500 or PF3D7_0818600” value in test [8] (exogenous overexpression) is “no shift in EC50”. The “shift in EC50 in parasites overexpressing PfMAGLLP versus WT” value in [8] (exogenously transfected plasmid) was “no apparent shift”. For the same compound, the “plasma membrane phenotype of schizonts” value in test [9] is “disorganized plasma membranes that failed to properly surround the merozoites”. Further, the “selectivity index over a variety of mammalian cell lines” value in test [10] was > 1,000.

Take `O=C(Oc1ccc([N+](=O)[O-])cc1)N1CCC(C(O)(c2ccc3c(c2)OCO3)c2ccc3c(c2)OCO3)CC1` [JZL 184]: the “inhibition of esterase activity of PfMAGLLP” value in [1] was 25%.

As for Salinipostin alkyne [Sal alk], the “effect of isopentenyl pyrophosphate (IPP) on potency” value in test [6] is recorded as “unaffected by IPP”. Further, the “potency against Pf parasites compared with parent natural product” value in test [6] (Pf parasites, Figure S1) is recorded as “retained full potency”.

On to `O=C(OC(C(F)(F)F)C(F)(F)F)N1CCN(C(c2ccc(Cl)cc2)c2ccc(Cl)cc2)CC1` [JW651], for which the EC50 in test [6] was determined as 839 nM. Further, in [6] (W2 parasites), the “decrease in potency against parasites as compared with Sal A” value is reported as 16 fold. In addition, in [1], the “potency against recombinant PfMAGLLP relative to Sal A” value is “virtually identical potency as Sal A” and the inhibition at 1 µM was greater than 90%. For the same compound, the “cross-resistance of Sal A-selected clones” value in [11] is “no cross-resistance”.

On to `CCCCCCCCCCC[C@@H](C[C@@H]1OC(=O)[C@H]1CCCCCC)OC(=O)[C@H](CC(C)C)NC=O` [Orlistat], for which the EC50 in test [6] was determined as 280 nM. Besides, the “potency against recombinant PfMAGLLP relative to Sal A” value in test [1] is given as “equipotent to Sal A”. Further, the “plasma membrane phenotype of schizonts” value in test [9] is on record as “disorganized plasma membranes that failed to properly surround the merozoites”. For the same compound, the “cross-resistance of Sal A-selected clones” value in [11] is given as “No significant cross-resistance”.
